Assay results as given in ChEMBL document CHEMBL1123194, “Isozyme-specific enzyme inhibitors. 11. L-homocysteine-ATP S-C5' covalent adducts as inhibitors of rat methionine adenosyltransferases” (J Med Chem, 1986).
Values joined by “and” are separate entries in the source; they are usually repeats but may differ in a detail not shown here. Identical values can stand only once.

Key:
[1] = biological target: S-adenosylmethionine synthase isoform type-2 (Rattus norvegicus, UniProt P18298); assay: Inhibition constant was evaluated with kidney Methionine adenosyltransferase II form of rat methionine adenosyltransferase, when ATP was the variable substrate (60 uM)
Method in brief: (§1)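 Rat MAT-2 and MAT-T, partially purified as described in earlier work. Assayed at 37 °C for 10 min in duplicate in 150 mM KCl, 15 mM MgCl2, 5 mM dithiothreitol, 50 mM Tris-HCl, pH 8.2, with L-[methyl-14C]methionine and MgATP. Six to eight levels of the variable substrate (0.5-4.0 × KM), two inhibitor levels plus no-inhibitor controls. Product captured on phosphocellulose disks and counted by scintillation. Blanks lacked ATP.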

[2] = biological target: T1, S-adenosylmethionine synthetase (MAT 1 and MAT 2) (Rattus norvegicus, UniProt P13444+P18298); assay: Inhibition constant was evaluated with kidney (MAT-2) form of rat methionine adenosyltransferase, when methionine was the variable substrate (2 mM); type: protein assay; method in brief: as §1
[3] = biological target: T1, S-adenosylmethionine synthetase (MAT 1 and MAT 2); assay: Inhibition constant was evaluated on novikoff hepatoma (MAT-T) form of rat methionine adenosyltransferase, when methionine was the variable substrate (2 mM); type: protein assay; method in brief: as §1
[4] = biological target: T1, S-adenosylmethionine synthetase (MAT 1 and MAT 2); assay: Inhibition constant was evaluated on novikoff hepatoma (MAT-T) form of rat methionine adenosyltransferase, when ATP was the variable substrate (60 uM); type: protein assay; settings: in the assay text read “120 uM” for “60 uM”; method in brief: as §1
[5] = Michaelis constant (KM) was evaluated; type: ADME

Sequence of S-adenosylmethionine synthase isoform type-2 (P18298 whole entry, canonical isoform): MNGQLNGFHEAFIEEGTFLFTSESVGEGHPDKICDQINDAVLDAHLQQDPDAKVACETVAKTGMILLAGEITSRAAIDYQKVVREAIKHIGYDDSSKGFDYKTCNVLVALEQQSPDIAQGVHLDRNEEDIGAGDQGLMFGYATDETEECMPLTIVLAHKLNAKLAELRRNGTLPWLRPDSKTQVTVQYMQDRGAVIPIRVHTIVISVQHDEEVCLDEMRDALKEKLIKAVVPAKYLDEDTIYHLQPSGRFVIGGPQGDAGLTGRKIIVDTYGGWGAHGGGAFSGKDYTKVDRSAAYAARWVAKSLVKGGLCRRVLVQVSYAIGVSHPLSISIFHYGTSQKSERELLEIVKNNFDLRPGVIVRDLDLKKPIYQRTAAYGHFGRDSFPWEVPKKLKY

Structure (SMILES) | Ki [1] [µM] | Ki [2] [µM] | Ki [3] [µM] | Ki [4] [µM] | Km [5]
Nc1ncnc2c1ncn2[C@@H]1O[C@H](C(CP(=O)(O)OP(=O)(O)NP(=O)(O)O)SCCC(N)C(=O)O)[C@@H](O)[C@H]1O (stereo not given in full) | 16 | 26 | 38 | 11 | –
Nc1ncnc2c1ncn2[C@@H]1O[C@H](C(CP(=O)(O)OP(=O)(O)OP(=O)(O)O)[S+]([O-])CCC(N)C(=O)O)[C@@H](O)[C@H]1O (stereo not given in full) | 140 | – | – | 81 | –
Nc1ncnc2c1ncn2[C@@H]1O[C@H](COP(=O)(O)OP(=O)(O)OP(=O)(O)O)[C@@H](O)[C@H]1O | – | – | – | – | 140 µM
Nc1ncnc2c1ncn2C1OC(CCP(=O)(O)OP(=O)(O)OP(=O)(O)O)[C@@H](O)[C@H]1O (stereo not given in full) | – | – | – | – | 75 µM and 310 µM
Nc1ncnc2c1ncn2[C@@H]1O[C@H](C(CP(=O)(O)OP(=O)(O)OP(=O)(O)O)SCCC(N)C(=O)O)[C@@H](O)[C@H]1O (single isomer, unassigned; epimer 1) | 39 | 62 | – | 32 | –
Nc1ncnc2c1ncn2[C@@H]1O[C@H](C(CP(=O)(O)OP(=O)(O)OP(=O)(O)O)SCCC(N)C(=O)O)[C@@H](O)[C@H]1O (single isomer, unassigned; epimer 2) | 180 | 200 | – | 148 | –
CSCC[C@H](N)C(=O)O [METHIONINE] | – | – | – | – | 5 µM and 15 µM
